Results collected from several papers.
Each line is one published result; the experiments were not run side by side.
Target: Calcium/calmodulin-dependent protein kinase type 1G (CAMK1G, Homo sapiens, UniProt Q96NX5)

N#CCCc1ccc2c(c1)-c1[nH]c3ccc([N+](=O)[O-])cc3c1CC(=O)N2 — remaining signal (cell-free assay; 0.5 µM): 103%
CN1CC(Oc2cnc(C#N)cc2-c2ccn3nc(NC(=O)C4CC4)cc3c2)C1 — inhibition (enzyme activity, inhibitor; 1 µM): -1%
Cc1cc(NC(=O)c2cccc3cc(-c4cccc5[nH]nc(N)c45)ccc23)ccc1F — activity vs control (enzyme activity, inhibitor; 0.1 µM): 102%
COc1cc2c(Nc3ccc(Br)cc3F)ncnc2cc1OCC1CCN(C)CC1 — remaining signal (cell-free assay; 0.5 µM): 101%
Cc1sc(C(=O)NC2COC2)cc1-n1cc(NC(=O)Nc2c(F)cccc2Cl)cn1 — remaining activity (enzyme activity, inhibitor; 10 µM): 93.1%
CC(C)(O)[C@H]1CC[C@H](Nc2ccc3ncc(-c4cccc(C(F)(F)F)c4)n3n2)CC1 — remaining activity (enzyme activity, inhibitor; 1 µM): 81.6%
CO[C@@H](C)c1c(Nc2ccc([C@@H](N(C)C(=O)C3CCS(=O)(=O)CC3)C(F)(F)F)cc2)cnc2cc(Cl)nn12 — remaining binding (cell-free assay, competition with immobilised ligand; 1 µM): 100%
COc1cc(Cl)c(C(=O)N[C@@H](CN[C@H]2CC[C@@H](N)CC2)Cc2ccc(C#N)cc2)cc1-c1ccc(CN[C@H](C)c2ccc(C)cc2)o1 — remaining activity (enzyme activity, inhibitor; 1 µM): 99%
Cc1ccc(C(=O)Nc2ccc(CN3CCN(C)CC3)c(C(F)(F)F)c2)cc1C#Cc1cnc2cccnn12 — remaining signal (cell-free assay; 23.5 nM): 95%
O=C1NC(c2ccccn2)Sc2ccccc21 (stereo not drawn) — remaining binding (cell-free assay, competition with immobilised ligand; 1 µM): 100%
O=C1Nc2ccc(Cl)cc2C1=Cc1cc(Cl)c(O)c(Cl)c1 — remaining signal (cell-free assay; 0.5 µM): 96.6%
c1ccc(N2CCN(Cc3nc4ccccc4[nH]3)CC2)nc1 — remaining binding (cell-free assay, competition with immobilised ligand; 1 µM): 100%
O=C(Nc1cnn(-c2csc(C(=O)NC3COC3)c2)c1)Nc1ccccc1Cl — remaining activity (enzyme activity, inhibitor; 5 µM): 94.2%
O=C(NCCCC1CCCCC1)c1ccc(CNC(=O)c2cnn(-c3ccccc3)c2C(F)(F)F)cc1 — remaining binding (cell-free assay, competition with immobilised ligand; 0.1 µM): 100%
Nc1ncnc2occ(-c3ccc(NC(=O)Nc4cc(C(F)(F)F)ccc4F)cc3)c12 — remaining signal (cell-free assay; 20 µM): 41%
